Source: ChEMBL document CHEMBL4837261, “Optimization of TopoIV Potency, ADMET Properties, and hERG Inhibition of 5-Amino-1,3-dioxane-Linked Novel Bacterial Topoisomerase Inhibitors: Identification of a Lead with In Vivo Efficacy against MRSA” (J Med Chem, 2021)
pIC50: −log10 of the molar value. Converted amounts (≈) assume the structure as drawn.

How the values were obtained:
[1] = test system: Klebsiella pneumoniae; assay: Antibacterial activity against Klebsiella pneumoniae isolates by CLSI method; assay type: functional
[2] = test system: Staphylococcus aureus; assay: Antibacterial activity against Staphylococcus aureus ATCC 29213 by CLSI method; assay type: functional
[3] = test system: HepaRG; assay: Cytotoxicity against human HepaRG cells at 100 uM by ATP depletion assay; assay type: cell-based
Summary of the method: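 An ATP depletion read-out in HepaRG cells gave cytotoxicity across 0.01–100 μM, reported as % cytotoxicity at 100 μM.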

[4] = biological target: Cav1.2 (Homo sapiens, UniProt Q13936); assay: Inhibition of recombinant human Cav1.2 expressed in human HEK293 cells at 100 uM measured at peak current by automated Qpatch clamp assay relative to control; assay type: ADME, cell-based; conditions: HEK293 cells expressing recombinant human Cav1.2
[5] = biological target: CYP2D6 (Homo sapiens, UniProt P10635); assay: Inhibition of CYP2D6 (unknown origin) at 10 uM relative to control; assay type: ADME
[6] = Oral bioavailability in ICR (CD-1) mouse at 50 mg/kg measured up to 1440 mins by LC-MS/MS analysis; assay type: ADME, organism-based; conditions: in vivo
Summary of the method: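 Male ICR (CD-1) mice, 22 ± 2 g, given free base in DMSO/Solutol HS-15/0.9% NaCl (5/5/90) at 50 mg/kg PO or 10 mg/kg IV. Three mice per timepoint, 8 timepoints. Plasma taken by cardiac puncture at 10–1440 min (PO) or 3–1440 min (IV). Measured by LC-MS/MS, with parameters from noncompartmental analysis.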

[7] = biological target: CYP1A2 (Homo sapiens, UniProt P05177); assay: Inhibition of CYP1A2 (unknown origin) at 10 uM relative to control; assay type: ADME
[8] = biological target: Sodium channel protein type 5 subunit alpha (Homo sapiens, UniProt Q14524); assay: Activation of recombinant human Nav1.5 late expressed in human HEK293 cells assessed as activation of late current at 100 uM by automated Qpatch clamp assay relative to control; assay type: ADME, cell-based; conditions: hek293, 100 µM
[9] = biological target: Nav1.5 (late current) (Homo sapiens, UniProt Q14524); assay: Inhibition of recombinant human Nav1.5 late expressed in human HEK293 cells at 100 uM in presence of ATXII by automated Qpatch clamp assay relative to contro; assay type: ADME, cell-based; conditions: HEK293 cells expressing recombinant human Nav1.5
[10] = Growth inhibition of human K/VP.5 cells incubated for 48 hrs by NBTI cell counting analysis; assay type: functional; conditions: K562, 48 h
[11] = test system: THP-1; assay: Cytotoxicity against human THP-1 cells; assay type: cell-based
Summary of the method: (§1)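 THP-1, HepG2 and HeLa cells were exposed to compound from 128 to 0.0625 μg/mL. IC50 was obtained by nonlinear regression of the inhibition curves.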

[12] = biological target: CYP2B6 (Homo sapiens, UniProt P20813); assay: Inhibition of CYP2B6 (unknown origin) at 10 uM relative to control; assay type: ADME
[13] = biological target: Kv4.3 (KCND3) (Homo sapiens, UniProt Q9UK17); assay: Inhibition of recombinant human Kv4.3 expressed in human HEK293 cells at 100 uM measured at peak current by automated Qpatch clamp assay relative to control; assay type: ADME, cell-based; conditions: HEK293 cells expressing recombinant human Kv4.3
[14] = test system: Staphylococcus aureus; assay: Antibacterial activity against Staphylococcus aureus 3527 by CLSI method; assay type: functional
[15] = biological target: Cytochrome P450 1A2 (Homo sapiens, UniProt P05177); assay: Inhibition of CYP1A2 (unknown origin); assay type: ADME
[16] = biological target: DNA gyrase (Staphylococcus aureus) (UniProt P0A0K8+P20831); assay: Inhibition of Staphylococcus aureus DNA Gyrase assessed as reduction in supercoiling pBR322 DNA by measuring induction of single strand breaks by ethidium bromide staining based agarose gel electrophoresis; assay type: protein-complex assay; conditions: dose 1-100 µM
Summary of the method: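 Gyrase-mediated cleavage of negatively supercoiled pBR322 ran for 30 min at 37 °C with compound at 0.5–200 μM. Single- and double-strand break products were quantified from gel lane fluorescence, corrected for differential emission of supercoiled versus linear DNA.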

[17] = Half life in ICR (CD-1) mouse at 10 mg/kg, iv measured up to 1440 mins by LC-MS/MS analysis; assay type: ADME, organism-based; conditions: in vivo
Summary of the method: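 Male ICR (CD-1) mice, 22 ± 2 g, given the free base in DMSO/Solutol HS-15/0.9% NaCl (5/5/90, v/v/v), IV at 10 mg/kg or PO at 50 mg/kg; 24 mice per route, three per timepoint. Plasma was taken by cardiac puncture at 3–1440 min (IV) or 10–1440 min (PO), measured by LC-MS/MS, and parameters were derived by noncompartmental analysis.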

[18] = biological target: Acetylcholinesterase (Homo sapiens) (UniProt P22303); assay: Inhibition of human recombinant acetylcholinesterase receptor expressed in HEK293 cells at 100 uM by spectrophotometry; assay type: cell-based
[19] = test system: Escherichia coli; assay: Antibacterial activity against Escherichia coli isolates by CLSI method; assay type: functional
[20] = biological target: Nav1.5 (Homo sapiens, UniProt Q14524); assay: Inhibition of recombinant human Nav1.5 expressed in human HEK293 cells at 100 uM measured at peak current by automated Qpatch clamp assay relative to control; assay type: ADME, cell-based; conditions: HEK293 cells expressing recombinant human Nav1.5
[21] = test system: Staphylococcus aureus; assay: Antibacterial activity against cystic fibrosis isolate Staphylococcus aureus by CLSI method; assay type: functional
[22] = test system: HepG2; assay: Cytotoxicity against human HepG2 cells; assay type: cell-based; summary of the method: as §1
[23] = biological target: KCNQ1 (Homo sapiens, UniProt P51787); assay: Inhibition of recombinant human KCNQ1 expressed in CHO-K1 cells at 100 uM by automated Qpatch clamp assay relative to control; assay type: ADME, cell-based; conditions: CHO-K1 cells expressing recombinant human KCNQ1
[24] = test system: Staphylococcus aureus; assay: Antibacterial activity against methicillin-resistant Staphylococcus aureus ATCC 33591 infected in iv dosed CD1 mouse model of septicemia assessed as mouse survival at 1 to 10 mg/kg, iv administered 0.5 to 3.5 hrs post injection measured for 7 days relative to control; assay type: functional; conditions: dose 1-10 mg/kg, time 7 day
Summary of the method: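 Female CD-1 mice (18–20 g), in groups of six, were infected IP with 1.3 × 10^8 CFU MRSA ATCC 33591 suspended in 8% hog gastric mucin (pH 7.5). Compound was given as the methanesulfonate salt in 5% DMSO/water for injection, by IV tail vein at 0.5, 1.5, 2.5 and 3.5 h post infection. Dose levels were 1, 5, 10, 25 and 50 mg/kg/dose. Survival was followed for 7 days against untreated infection controls.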

[25] = biological target: Topoisomerase IV (Staphylococcus aureus, UniProt P0C1S7+P0C1U9); assay: Inhibition of Staphylococcus aureus topoisomerase IV decatenation activity using kDNA as substrate by ethidium bromide/bromophenol blue staining based agarose gel electrophoresis analysis; assay type: protein-complex assay
[26] = biological target: Cytochrome P450 2C9 (Homo sapiens, UniProt P11712); assay: Inhibition of CYP2C9 (unknown origin); assay type: ADME
[27] = biological target: DNA gyrase (Staphylococcus aureus, UniProt P0A0K8+P20831); assay: Inhibition of Staphylococcus aureus Gyrase supercoiling activity assessed as reduction in supercoiling pBR322 DNA by measuring relaxation by bromophenol blue staining based TAE gel method; assay type: protein-complex assay
[28] = test system: HeLa; assay: Cytotoxicity against human HeLa cells; assay type: cell-based; summary of the method: as §1
[29] = biological target: Cytochrome P450 2D6 (Homo sapiens, UniProt P10635); assay: Inhibition of CYP2D6 (unknown origin); assay type: ADME

Cav1.2, sequence (Q13936 whole entry): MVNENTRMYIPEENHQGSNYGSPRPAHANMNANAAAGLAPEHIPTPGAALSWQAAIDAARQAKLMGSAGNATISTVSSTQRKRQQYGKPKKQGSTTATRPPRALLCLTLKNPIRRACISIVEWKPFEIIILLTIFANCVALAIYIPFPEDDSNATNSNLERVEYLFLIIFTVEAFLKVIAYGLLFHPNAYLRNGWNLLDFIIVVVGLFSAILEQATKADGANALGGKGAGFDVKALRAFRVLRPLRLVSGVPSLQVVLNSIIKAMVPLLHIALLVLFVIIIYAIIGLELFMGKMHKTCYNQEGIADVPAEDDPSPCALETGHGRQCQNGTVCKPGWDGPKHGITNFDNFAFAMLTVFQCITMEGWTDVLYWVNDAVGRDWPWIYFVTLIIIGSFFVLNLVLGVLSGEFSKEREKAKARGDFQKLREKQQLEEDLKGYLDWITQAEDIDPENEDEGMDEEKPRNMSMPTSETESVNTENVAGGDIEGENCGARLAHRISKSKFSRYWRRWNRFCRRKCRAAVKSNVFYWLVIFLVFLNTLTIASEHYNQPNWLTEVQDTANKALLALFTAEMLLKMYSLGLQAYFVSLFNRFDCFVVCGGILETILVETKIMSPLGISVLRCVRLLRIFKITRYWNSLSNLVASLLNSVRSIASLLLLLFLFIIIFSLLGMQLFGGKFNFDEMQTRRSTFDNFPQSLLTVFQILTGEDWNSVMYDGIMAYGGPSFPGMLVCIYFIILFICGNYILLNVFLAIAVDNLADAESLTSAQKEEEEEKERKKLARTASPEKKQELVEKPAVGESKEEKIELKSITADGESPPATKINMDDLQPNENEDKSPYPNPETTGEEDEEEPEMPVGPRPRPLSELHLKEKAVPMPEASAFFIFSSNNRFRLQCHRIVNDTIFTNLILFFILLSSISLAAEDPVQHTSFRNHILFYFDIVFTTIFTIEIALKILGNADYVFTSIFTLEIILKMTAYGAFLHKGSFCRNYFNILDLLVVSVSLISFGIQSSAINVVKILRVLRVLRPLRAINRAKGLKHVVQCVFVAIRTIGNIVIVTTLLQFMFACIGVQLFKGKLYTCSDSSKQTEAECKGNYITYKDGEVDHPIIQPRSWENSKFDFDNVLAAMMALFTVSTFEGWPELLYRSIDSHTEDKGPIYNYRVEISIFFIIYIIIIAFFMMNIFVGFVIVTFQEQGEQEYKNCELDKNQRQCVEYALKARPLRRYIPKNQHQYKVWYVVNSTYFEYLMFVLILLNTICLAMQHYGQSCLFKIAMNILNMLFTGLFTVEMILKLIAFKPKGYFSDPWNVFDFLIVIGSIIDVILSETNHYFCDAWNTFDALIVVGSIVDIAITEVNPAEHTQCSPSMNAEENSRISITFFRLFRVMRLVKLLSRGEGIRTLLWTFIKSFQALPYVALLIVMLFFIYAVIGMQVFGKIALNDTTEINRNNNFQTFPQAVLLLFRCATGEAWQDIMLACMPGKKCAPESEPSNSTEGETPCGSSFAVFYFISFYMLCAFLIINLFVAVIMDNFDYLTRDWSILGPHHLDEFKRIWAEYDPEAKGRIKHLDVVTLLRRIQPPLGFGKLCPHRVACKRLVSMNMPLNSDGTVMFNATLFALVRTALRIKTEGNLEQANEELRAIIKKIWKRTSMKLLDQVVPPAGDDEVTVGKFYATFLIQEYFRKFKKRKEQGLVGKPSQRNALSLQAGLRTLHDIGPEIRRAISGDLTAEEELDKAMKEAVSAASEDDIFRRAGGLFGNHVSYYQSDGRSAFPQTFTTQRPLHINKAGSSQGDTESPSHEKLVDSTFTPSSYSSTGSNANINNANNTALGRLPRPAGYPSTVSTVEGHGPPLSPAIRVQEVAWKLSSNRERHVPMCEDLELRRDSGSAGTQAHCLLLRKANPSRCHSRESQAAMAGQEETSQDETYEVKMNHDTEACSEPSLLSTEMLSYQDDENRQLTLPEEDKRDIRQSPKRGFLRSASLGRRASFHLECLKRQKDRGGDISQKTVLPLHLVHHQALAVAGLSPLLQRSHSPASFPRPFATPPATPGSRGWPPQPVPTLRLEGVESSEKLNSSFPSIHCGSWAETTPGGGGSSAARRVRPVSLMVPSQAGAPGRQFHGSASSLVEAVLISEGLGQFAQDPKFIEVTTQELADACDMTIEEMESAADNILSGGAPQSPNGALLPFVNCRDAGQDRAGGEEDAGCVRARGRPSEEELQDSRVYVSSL
Topoisomerase IV, sequence (P0C1U9 whole entry): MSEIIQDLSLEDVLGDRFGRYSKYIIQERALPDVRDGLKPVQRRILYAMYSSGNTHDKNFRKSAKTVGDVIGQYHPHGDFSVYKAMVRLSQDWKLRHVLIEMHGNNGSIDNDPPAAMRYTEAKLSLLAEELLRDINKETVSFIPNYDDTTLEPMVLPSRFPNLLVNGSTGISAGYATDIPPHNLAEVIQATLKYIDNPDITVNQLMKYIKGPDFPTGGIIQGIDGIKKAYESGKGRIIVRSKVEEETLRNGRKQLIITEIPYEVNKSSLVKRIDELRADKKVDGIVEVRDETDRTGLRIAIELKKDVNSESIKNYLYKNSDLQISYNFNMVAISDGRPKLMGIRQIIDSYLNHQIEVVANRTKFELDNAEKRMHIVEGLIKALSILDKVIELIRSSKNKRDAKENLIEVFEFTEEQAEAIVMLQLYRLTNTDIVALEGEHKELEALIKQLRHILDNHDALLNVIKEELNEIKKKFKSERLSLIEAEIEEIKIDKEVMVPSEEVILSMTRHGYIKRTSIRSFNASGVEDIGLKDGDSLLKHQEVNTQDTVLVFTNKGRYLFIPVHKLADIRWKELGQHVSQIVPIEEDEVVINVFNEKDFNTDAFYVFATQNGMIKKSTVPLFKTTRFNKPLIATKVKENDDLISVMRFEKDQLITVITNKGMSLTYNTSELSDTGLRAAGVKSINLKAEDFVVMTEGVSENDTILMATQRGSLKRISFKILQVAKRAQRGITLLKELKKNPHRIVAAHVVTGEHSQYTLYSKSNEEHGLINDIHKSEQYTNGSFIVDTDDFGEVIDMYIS
Topoisomerase IV, sequence (P0C1S7 whole entry): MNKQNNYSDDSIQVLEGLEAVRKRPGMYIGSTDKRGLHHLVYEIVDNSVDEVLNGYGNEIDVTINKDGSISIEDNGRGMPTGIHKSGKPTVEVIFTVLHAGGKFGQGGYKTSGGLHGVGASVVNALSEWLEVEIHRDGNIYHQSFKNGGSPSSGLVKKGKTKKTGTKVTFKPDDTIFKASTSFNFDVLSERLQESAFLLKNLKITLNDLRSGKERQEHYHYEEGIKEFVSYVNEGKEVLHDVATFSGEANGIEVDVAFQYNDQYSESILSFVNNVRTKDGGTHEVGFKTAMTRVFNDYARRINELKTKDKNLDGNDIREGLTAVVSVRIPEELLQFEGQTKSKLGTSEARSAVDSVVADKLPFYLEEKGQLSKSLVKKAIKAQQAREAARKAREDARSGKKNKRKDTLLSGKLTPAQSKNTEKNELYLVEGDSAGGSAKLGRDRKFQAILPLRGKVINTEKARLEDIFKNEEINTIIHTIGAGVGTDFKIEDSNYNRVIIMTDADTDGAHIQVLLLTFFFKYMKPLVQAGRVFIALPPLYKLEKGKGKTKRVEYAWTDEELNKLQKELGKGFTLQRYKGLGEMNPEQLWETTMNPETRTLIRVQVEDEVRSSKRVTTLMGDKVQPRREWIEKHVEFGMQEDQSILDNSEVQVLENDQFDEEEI
Cytochrome P450 2C9, sequence (P11712 whole entry): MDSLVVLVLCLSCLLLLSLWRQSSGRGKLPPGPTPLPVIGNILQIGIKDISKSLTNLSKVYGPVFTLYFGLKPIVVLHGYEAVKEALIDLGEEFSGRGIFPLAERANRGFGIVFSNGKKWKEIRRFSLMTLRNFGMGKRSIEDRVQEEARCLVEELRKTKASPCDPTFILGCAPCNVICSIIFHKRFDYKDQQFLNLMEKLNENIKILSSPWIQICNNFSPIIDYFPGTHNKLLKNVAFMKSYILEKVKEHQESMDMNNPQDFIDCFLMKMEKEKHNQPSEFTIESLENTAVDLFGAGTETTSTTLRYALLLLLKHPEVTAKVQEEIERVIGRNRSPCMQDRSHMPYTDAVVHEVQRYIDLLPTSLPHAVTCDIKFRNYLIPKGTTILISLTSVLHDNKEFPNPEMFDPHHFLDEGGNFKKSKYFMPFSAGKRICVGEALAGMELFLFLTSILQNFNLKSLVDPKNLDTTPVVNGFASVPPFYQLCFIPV
Acetylcholinesterase (Homo sapiens), sequence (P22303 whole entry): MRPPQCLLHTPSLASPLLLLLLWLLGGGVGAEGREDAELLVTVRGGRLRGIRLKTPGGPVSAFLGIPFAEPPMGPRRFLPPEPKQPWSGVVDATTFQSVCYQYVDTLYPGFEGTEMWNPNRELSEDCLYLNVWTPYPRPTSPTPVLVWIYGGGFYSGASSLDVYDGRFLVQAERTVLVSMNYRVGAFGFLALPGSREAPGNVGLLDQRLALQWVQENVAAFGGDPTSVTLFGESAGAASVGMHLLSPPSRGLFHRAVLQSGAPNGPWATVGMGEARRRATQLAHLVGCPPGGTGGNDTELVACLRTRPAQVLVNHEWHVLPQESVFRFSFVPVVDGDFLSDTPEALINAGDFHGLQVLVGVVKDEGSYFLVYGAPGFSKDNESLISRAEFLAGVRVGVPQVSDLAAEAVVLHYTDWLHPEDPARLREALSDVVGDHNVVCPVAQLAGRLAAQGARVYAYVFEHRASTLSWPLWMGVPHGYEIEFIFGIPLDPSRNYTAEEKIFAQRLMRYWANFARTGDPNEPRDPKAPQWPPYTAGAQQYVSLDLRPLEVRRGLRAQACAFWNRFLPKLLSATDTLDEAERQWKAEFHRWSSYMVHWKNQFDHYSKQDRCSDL

For `COc1ccc2ncc(F)c(C[C@H](O)[C@H]3OC[C@H](NCc4cc5c(nn4)OCCS5)CO3)c2n1`, the MIC50 [1] was > 64 µg/mL, the MIC [2] was 0.125 µg/mL (≈ 0.255 µM) and the Activity [3] was 12%. For the same compound, the inhibition at 100 µM [4] was < 25%, the inhibition at 10 µM [5] was > 50% and the bioavailability [6] was 49%. For the same compound, the inhibition at 10 µM [7] was > 50%, the Activity [8] was < 25% and the inhibition at 100 µM [9] was < 25%. For the same compound, the pIC50 [10] was 3.69, the pIC50 [11] was < 3.90 and the inhibition at 10 µM [12] was > 50%. The inhibition at 100 µM [13] was < 25%, the MIC [14] was 0.25 µg/mL (≈ 0.511 µM) and the pIC50 [15] was < 5.00. For the same compound, the Activity [16] was “Dose-Dependent Effect”, the half-life [17] was 38 min and the inhibition [18] was > 45%. For the same compound, the MIC50 [19] was > 64 µg/mL, the inhibition at 100 µM [20] was < 25% and the MIC [21] was 0.125 µg/mL (≈ 0.255 µM). For the same compound, the pIC50 [22] was < 3.90, the inhibition at 100 µM [23] was < 25% and the Survival [24] was >50%. For the same compound, the pIC50 [25] was 5.46, the pIC50 [26] was < 5.00 and the pIC50 [27] was 6.66. The pIC50 [28] was < 3.90 and the pIC50 [29] was < 5.00.
